Test results as given in ChEMBL document CHEMBL1144069, “Cytotoxic activities of hypocretenolides from Leontodon hispidus” (J Nat Prod, 1999).

Experiments:
Assay type in all cases: functional, cell-based
HEp-2 [1] = assay: Cytotoxicity against human HEP2 cells after 72 hrs by [3H]thymidine incorporation assay
Method in brief: (§1)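 Adherent tumor cells (100 µL at 1 × 10^6 cells/mL) were overlaid with 100 µL of medium containing compound in the 0.25–4.00 µM range (0.1% final DMSO). The medium control had no compound. Cells were incubated for 24, 48 or 72 h at 37 °C and 5% CO2, then pulsed 24 h with 3H-thymidine. They were harvested onto glass filters and counted by liquid scintillation. Three wells per point, on three separate days (n = 9). IC50 was taken graphically.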

ZR-75-1 [2] = assay: Cytotoxicity against human ZR-75-1 cells after 24 hrs by [3H]thymidine incorporation assay
Method in brief: (§2)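 Adherent tumour cells at 1 × 10^6 cells/mL (100 µL per well) overlaid with an equal volume of medium carrying test substance across 0.25–4.00 µM. Medium-only controls. Incubated 24, 48 or 72 h at 37 °C, 5% CO2, then pulsed 24 h with 3H-thymidine and harvested onto glass filters for scintillation counting. Final DMSO 0.1%. Triplicate wells, three days (n = 9). IC50 read graphically from each experiment's dose curve.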

[3] = Cytotoxicity against human SK37 cells after 72 hrs by [3H]thymidine incorporation assay; method in brief: as §1
MCF7 [4] = assay: Cytotoxicity against human MCF7 cells after 72 hrs by [3H]thymidine incorporation assay; method in brief: as §1
OVCAR-3 [5] = assay: Cytotoxicity against human OVCAR-3 cells after 24 hrs by [3H]thymidine incorporation assay; method in brief: as §1
HEp-2 [6] = assay: Cytotoxicity against human HEP2 cells after 48 hrs by [3H]thymidine incorporation assay; method in brief: as §1
HL-60 = assay: Cytotoxicity against human HL-60 cells after 5 hrs by MTT assay; conditions: HL-60, 5 h
Method in brief: (§3)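 Leukemic cells at 0.5 × 10^6 cells/mL in RPMI were exposed to 0.01–2.00 µM compound (0.1% final DMSO) at 37 °C and 5% CO2. Viability was measured as MTT formazan, dissolved in DMSO and read at 550 and 630 nm. Three wells per point, on three separate days (n = 9). IC50 was taken graphically from per-experiment dose curves.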

OVCAR-3 [7] = assay: Cytotoxicity against human OVCAR-3 cells after 48 hrs by [3H]thymidine incorporation assay; method in brief: as §1
[8] = Cytotoxicity against human GTB cells after 5 hrs by MTT assay; method in brief: as §3
SW872 [9] = assay: Cytotoxicity against human SW872 cells after 24 hrs by [3H]thymidine incorporation assay; method in brief: as §1
SW872 [10] = assay: Cytotoxicity against human SW872 cells after 48 hrs by [3H]thymidine incorporation assay; method in brief: as §1
[11] = Cytotoxicity against human SK MEL28 cells after 72 hrs by [3H]thymidine incorporation assay; conditions: SK-MEL-28; method in brief: as §1
[12] = Cytotoxicity against human SK37 cells after 48 hrs by [3H]thymidine incorporation assay; method in brief: as §1
HEp-2 [13] = assay: Cytotoxicity against human HEP2 cells after 24 hrs by [3H]thymidine incorporation assay; method in brief: as §1
A-431 [14] = assay: Cytotoxicity against human A431 cells after 24 hrs by [3H]thymidine incorporation assay; method in brief: as §1
ZR-75-1 [15] = assay: Cytotoxicity against human ZR-75-1 cells after 72 hrs by [3H]thymidine incorporation assay; method in brief: as §2
[16] = Cytotoxicity against human SK MEL28 cells after 24 hrs by [3H]thymidine incorporation assay; conditions: SK-MEL-28; method in brief: as §1
MCF7 [17] = assay: Cytotoxicity against human MCF7 cells after 24 hrs by [3H]thymidine incorporation assay; method in brief: as §1
OVCAR-3 [18] = assay: Cytotoxicity against human OVCAR-3 cells after 72 hrs by [3H]thymidine incorporation assay; method in brief: as §1
ZR-75-1 [19] = assay: Cytotoxicity against human ZR-75-1 cells after 48 hrs by [3H]thymidine incorporation assay; method in brief: as §2
SW872 [20] = assay: Cytotoxicity against human SW872 cells after 72 hrs by [3H]thymidine incorporation assay; method in brief: as §2
A-431 [21] = assay: Cytotoxicity against human A431 cells after 72 hrs by [3H]thymidine incorporation assay; method in brief: as §1
[22] = Cytotoxicity against human SK37 cells after 24 hrs by [3H]thymidine incorporation assay; method in brief: as §1
A-431 [23] = assay: Cytotoxicity against human A431 cells after 48 hrs by [3H]thymidine incorporation assay; method in brief: as §1
[24] = Cytotoxicity against human SK MEL28 cells after 48 hrs by [3H]thymidine incorporation assay; conditions: SK-MEL-28; method in brief: as §1
MCF7 [25] = assay: Cytotoxicity against human MCF7 cells after 48 hrs by [3H]thymidine incorporation assay; method in brief: as §1

SMILES | IC50 (HEp-2 [1]) | IC50 (ZR-75-1 [2]) | IC50 [3] | IC50 (MCF7 [4]) | IC50 (OVCAR-3 [5]) | IC50 (HEp-2 [6]) | IC50 (HL-60) | IC50 (OVCAR-3 [7]) | IC50 [8] | IC50 (SW872 [9]) | IC50 (SW872 [10]) | IC50 [11] | IC50 [12] | IC50 (HEp-2 [13]) | IC50 (A-431 [14]) | IC50 (ZR-75-1 [15]) | IC50 [16] | IC50 (MCF7 [17]) | IC50 (OVCAR-3 [18]) | IC50 (ZR-75-1 [19]) | also measured
C=C1C(=O)O[C@]23C[C@H]1CCC(CO)=C2C(=O)C=C3C | 1100 nM | 600 nM | 1800 nM | 1000 nM | 1900 nM | 1300 nM | 260 nM | 2100 nM | 260 nM | 3100 nM | 2200 nM | 1200 nM | 2400 nM | 1500 nM | 1500 nM | 1000 nM | 2800 nM | 800 nM | 1800 nM | 900 nM | IC50 (SW872 [20]): 2800 nM; IC50 (A-431 [21]): 900 nM; IC50 [22]: 3200 nM; IC50 (A-431 [23]): 1300 nM; IC50 [24]: 2600 nM; IC50 (MCF7 [25]): 700 nM
C=C1C(=O)O[C@@H]2C[C@@H](C)[C@@H]3C=CC(=O)[C@@]3(C)[C@@H](O)[C@H]12 [HELENALIN] | 800 nM | 700 nM | 700 nM | 700 nM | 1400 nM | 900 nM | 320 nM | 1600 nM | 270 nM | 1400 nM | 1200 nM | 500 nM | 1200 nM | 900 nM | 900 nM | 1100 nM | 1300 nM | 800 nM | 1700 nM | 800 nM | IC50 (SW872 [20]): 1200 nM; IC50 (A-431 [21]): 800 nM; IC50 [22]: 1300 nM; IC50 (A-431 [23]): 900 nM; IC50 [24]: 900 nM; IC50 (MCF7 [25]): 500 nM
